Source: paper PMC1301599 (Nucleic Acids Research, 2005)

How the values were obtained:
Assay type in all cases: cell-based
[1] = tested on: HIV-1 Tat-dependent trans-activation (TAR RNA; HIV-1 LTR firefly luciferase) in HeLa Tet-Off/Tat/luc-f/luc-R cells; assay: Inhibition of Tat-dependent trans-activation in HeLa cell reporter assay; settings: for reduction of firefly luciferase activity, 6 h delivery with chloroquine: 6 h incubation in presence of 100 µM chloroquine, then 18 h growth, 0.312-2.5 µM
Outline: (§1)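 HeLa Tet-Off/Tat/luc-f/luc-R cells (HIV-1 LTR-firefly, CMV-Renilla), 10 × 10^3/well, grown 24 h at 37°C. They were exposed 6 h in Opti-MEM with 100 µM chloroquine, with or without test compound diluted from 2.5 µM in that medium. Cells were PBS-washed, then grown 18 h in DMEM/10% FBS. Lysate firefly and Renilla luminescence was read sequentially, normalised to parallel-plate viability absorbance, and expressed as % of cells without test compound. Two replicates, three experiments.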

[2] = tested on: constitutive CMV promoter-directed Renilla luciferase in HeLa Tet-Off/Tat/luc-f/luc-R cells; assay: Control Renilla luciferase expression in HeLa cell reporter assay; settings: chloroquine alone treatment; data not shown
Outline: as §1

[3] = tested on: HeLa Tet-Off/Tat/luc-f/luc-R cells; assay: Toxicity assay; settings: 100 µM chloroquine; data not shown
Outline: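 This ran on a duplicate plate of HeLa Tet-Off/Tat/luc-f/luc-R cells (10 × 10^3/well, 24 h at 37°C). The plate got 6 h with 100 µM chloroquine in Opti-MEM, then a PBS wash and 18 h in DMEM/10% FBS. Live cells were quantified colorimetrically with the CellTiter 96 AQueous One reagent, absorbance at 490 nm. Two replicates in each of three experiments.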

Compound | level of firefly luciferase activity, chloroquine alone ([1]; 100 µM chloroquine, no CPP–PNA) | level of Renilla luciferase, chloroquine alone [2] | HeLa cell viability, chloroquine alone [3] | reduction of firefly luciferase activity, 6 h delivery with chloroquine [1]
CCN(CC)CCCC(C)Nc1ccnc2cc(Cl)ccc12 (centres unmarked) [chloroquine] | not significantly affected | reduction | No effect | 
CTCCGCAGCTCAGATC (disulfide) [mismatched conjugate 13] |  |  |  | no inhibitory activity
ATCGCTCGCACCATGC (disulfide) [scrambled conjugate 13] |  |  |  | no inhibitory activity
